Each block holds one compound with its values, some of them ahead of it.
Assays:
[1] = target: T1, Cholesteryl ester transfer protein (Homo sapiens, UniProt P11597); experiment: Inhibition of recombinant human CETP after 3 hrs using fluorescent cholesteryl containing HDL after 3 hrs by fluorescence assay
T1 sequence (P11597 whole entry): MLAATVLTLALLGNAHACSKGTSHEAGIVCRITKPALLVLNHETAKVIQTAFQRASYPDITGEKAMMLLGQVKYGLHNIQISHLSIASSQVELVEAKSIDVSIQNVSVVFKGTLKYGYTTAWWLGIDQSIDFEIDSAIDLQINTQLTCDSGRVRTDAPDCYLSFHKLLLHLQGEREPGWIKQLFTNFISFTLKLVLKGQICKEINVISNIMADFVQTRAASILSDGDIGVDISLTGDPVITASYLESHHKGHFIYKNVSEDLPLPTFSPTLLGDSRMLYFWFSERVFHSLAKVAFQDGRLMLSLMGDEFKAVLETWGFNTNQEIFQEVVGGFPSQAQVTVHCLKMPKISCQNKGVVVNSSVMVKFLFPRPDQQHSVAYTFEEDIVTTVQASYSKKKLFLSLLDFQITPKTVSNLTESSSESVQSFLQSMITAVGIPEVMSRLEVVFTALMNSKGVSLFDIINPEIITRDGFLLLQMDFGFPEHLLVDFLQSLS

[2] = tested on: Mus musculus; experiment: Induction of plasma total cholesterol levels in transgenic ap2-CETPTg mouse model at 30 mg/kg, po qd for 14 days measured 2 hrs post dose on day 14 by automated lipid analyzer relative to control; type: ADME, organism-based; details: in vivo
Summary of the method: (§1)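 ap2-CETPTg mice, which express human CETP in adipose tissue. Oral 30 mg/kg once daily for two weeks in DMSO/cremophor/saline 3:4:93. Retro-orbital blood drawn 2 h after the day-14 dose. HDL-C, LDL-C, TG and TC measured on an automated lipid analyzer, mean ± SD (n ≥ 6), versus control group.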

[3] = tested on: Cavia porcellus; experiment: Antihyperlipidemic activity in high-fat fed guinea pig model assessed as increase in plasma HDL cholesterol level at 30 mg/kg administered via oral gavage as qd for 14 days measured 2 hrs post dose on day 14 relative to control; type: functional
Summary of the method: (§2)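 Male guinea pigs, 12 weeks old, fed a high-fat diet (2.5% coconut oil, 0.25% cholesterol) for two weeks. Gavage at 30 mg/kg once daily for two weeks while the diet continued. Plasma taken retro-orbitally 2 h after the day-14 dose. HDL-C, LDL-C, TG and TC reported as mean ± SD (n ≥ 6) versus the untreated high-fat model group.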

[4] = tested on: Mus musculus; experiment: Induction of plasma triglyceride levels in transgenic ap2-CETPTg mouse model at 30 mg/kg, po qd for 14 days measured 2 hrs post dose on day 14 by automated lipid analyzer relative to control; type: ADME, organism-based; details: in vivo; summary of the method: as §1
[5] = Octanol-water partition coefficient, log P of the compound at pH 7.4 by HPLC based shake flask method; type: physicochemical
[6] = tested on: Cavia porcellus; experiment: Hypolipidemic activity in high-fat fed guinea pig model assessed as reduction in plasma LDL cholesterol levels at 30 mg/kg administered via oral gavage as qd for 14 days measured 2 hrs post dose on day 14 relative to control; type: functional; parameters: scale not given: the % may be the effect or the level left; summary of the method: as §2
[7] = tested on: Mus musculus; experiment: Hypolipidemic activity in transgenic ap2-CETPTg mouse model assessed as reduction in plasma LDL cholesterol levels at 30 mg/kg, po qd for 14 days measured 2 hrs post dose on day 14 by automated lipid analyzer relative to control; type: functional; parameters: scale not given: the % may be the effect or the level left; summary of the method: as §1
[8] = Terminal half life in normal fed guinea pig at 30 mg/kg administered via oral gavage by LC-MS/MS analysis; type: ADME, organism-based, Cavia porcellus; details: in vivo, read-out: beta t1/2 (converted)
[9] = tested on: Cavia porcellus; experiment: Drug level in normal fed guinea pig treated with 3-beta-[(2-Carboxyphenyl)carbonyloxy]-olean-12-en-28-oic acid at 30 mg/kg administered via oral gavage by LC-MS/MS analysis; type: ADME, organism-based; details: in vivo
[10] = target: T2, Pancreatic triacylglycerol lipase (Sus scrofa, UniProt P00591); experiment: Inhibition of porcine pancreatic lipase using 2,3-dimercaptopropan-1-ol tributyrate as substrate preincubated for 5 mins followed by substrate addition measured after 30 mins by colorimetric assay
T2 sequence (P00591 whole entry): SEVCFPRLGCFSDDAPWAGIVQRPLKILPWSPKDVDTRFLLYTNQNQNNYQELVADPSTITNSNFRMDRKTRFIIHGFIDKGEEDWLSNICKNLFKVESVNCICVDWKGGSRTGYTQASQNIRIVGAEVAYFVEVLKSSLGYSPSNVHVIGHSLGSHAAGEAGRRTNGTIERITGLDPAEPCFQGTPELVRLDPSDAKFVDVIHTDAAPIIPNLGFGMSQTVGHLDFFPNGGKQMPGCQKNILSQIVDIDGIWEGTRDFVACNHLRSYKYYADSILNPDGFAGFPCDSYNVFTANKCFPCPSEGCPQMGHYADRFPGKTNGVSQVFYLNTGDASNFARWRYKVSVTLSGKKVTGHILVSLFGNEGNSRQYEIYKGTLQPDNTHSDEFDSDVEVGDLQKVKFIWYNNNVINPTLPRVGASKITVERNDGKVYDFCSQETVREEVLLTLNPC

[11] = MRT (0 to 48 hrs) in normal fed guinea pig at 30 mg/kg administered via oral gavage by LC-MS/MS analysis; type: ADME, organism-based, Cavia porcellus; details: in vivo
[12] = Tmax in normal fed guinea pig at 30 mg/kg administered via oral gavage by LC-MS/MS analysis; type: ADME, organism-based, Cavia porcellus; details: in vivo
[13] = AUC (0 to 48 hrs) in normal fed guinea pig at 30 mg/kg administered via oral gavage by LC-MS/MS analysis; type: ADME, organism-based, Cavia porcellus; parameters: time < 48 hr, dose 30 mg/kg, route oral; details: in vivo
[14] = AUC (0 to infinity) in normal fed guinea pig at 30 mg/kg administered via oral gavage by LC-MS/MS analysis; type: ADME, organism-based, Cavia porcellus; parameters: dose 30 mg/kg, route oral, time infinity; details: in vivo
[15] = Cmax in normal fed guinea pig at 30 mg/kg administered via oral gavage by LC-MS/MS analysis; type: ADME, organism-based, Cavia porcellus; parameters: dose 30 mg/kg, route oral; details: in vivo
[16] = MRT (0 to infinity) in normal fed guinea pig at 30 mg/kg administered via oral gavage by LC-MS/MS analysis; type: ADME, organism-based, Cavia porcellus; details: in vivo

Structure (SMILES): CC(=O)O[C@H]1CC[C@]2(C)[C@H]3CC=C4[C@@H]5CC(C)(C)CC[C@]5(C(=O)O)CC[C@@]4(C)[C@]3(C)CC[C@H]2C1(C)C [ACETYL OLEANOLIC ACID]
IC50 [1]: Not Active

Structure (SMILES): C=C(C)[C@@H]1CC[C@]2(C(=O)O)CC[C@]3(C)[C@H](CC[C@@H]4[C@@]5(C)CC[C@H](O)C(C)(C)[C@@H]5CC[C@]43C)[C@@H]12 [BETULINIC ACID]
IC50 [1]: Not Active

Structure (SMILES): CCC(CC)CC1(C(=O)Nc2ccccc2SC(=O)C(C)C)CCCCC1 [DALCETRAPIB]
logD [5]: 0.92

Structure (SMILES): Cc1cc(C)c2c(c1)[C@@H](N(Cc1cc(C(F)(F)F)cc(C(F)(F)F)c1)c1nnn(C)n1)CCCN2C[C@H]1CC[C@H](C(=O)O)CC1 [EVACETRAPIB]
logD [5]: 0.51

Structure (SMILES): CC1(C)CC[C@]2(C(=O)O)CC[C@]3(C)C(=CC[C@@H]4[C@@]5(C)CC[C@H](OC(=O)CCC(=O)O)C(C)(C)[C@@H]5CC[C@]43C)[C@@H]2C1 [OLEANOLIC ACID 3-O-SUCCINATE]
IC50 ([1]; read-out: IC50): 4.3 µM

Structure (SMILES): CCOC(=O)N1c2ccc(C(F)(F)F)cc2[C@@H](N(Cc2cc(C(F)(F)F)cc(C(F)(F)F)c2)C(=O)OC)C[C@H]1CC [TORCETRAPIB]
logD [5]: 1.05

More lines, main results first:

Activity [2]: 17.8% | Activity [4]: 4.7% | logD [5]: 0.73
Structure (SMILES): COc1cc(F)c(C(C)C)cc1-c1ccc(C(F)(F)F)cc1CN1C(=O)O[C@H](c2cc(C(F)(F)F)cc(C(F)(F)F)c2)[C@@H]1C [ANACETRAPIB]
Activity [3]: 82.2% | Activity [6]: 30.2% | Activity [7]: 40.4%

half-life [8]: 11.7 h | Drug metabolism [9]: Metabolite_Detected | IC50 [10]: 182 µM | MRT last [11]: 11.7 h | Tmax [12]: 0.75 h | AUC(0-t) at 48 h [13]: 291 ng·h/mL | AUC(0-inf) [14]: 312 ng·h/mL | Cmax [15]: 52.2 ng/mL | MRT inf [16]: 15 h
Structure (SMILES): CC1(C)CC[C@]2(C(=O)O)CC[C@]3(C)C(=CC[C@@H]4[C@@]5(C)CC[C@H](O)C(C)(C)[C@@H]5CC[C@]43C)[C@@H]2C1 [OLEANOLIC_ACID]

IC50 ([1]; read-out: IC50): 46.6 µM
Structure (SMILES): C[C@H]1[C@H](C)CC[C@]2(C(=O)O)CC[C@]3(C)C(=CC[C@@H]4[C@@]5(C)CC[C@H](O)C(C)(C)[C@@H]5CC[C@]43C)[C@H]12 [URSOLIC ACID]
